These results are taken from ChEMBL document CHEMBL1130321, “Synthesis and in vitro activity of 3 beta-substituted-3 alpha-hydroxypregnan-20-ones: allosteric modulators of the GABAA receptor” (J Med Chem, 1997).

Assay [1] addresses GABA-A receptor; anion channel. Description: Ability to allosterically modulate the binding of [35S]TBPS to gamma-aminobutyric-acid A receptor in rat brain cortical P2 membranes. It counts as cell membranes, Membrane. A digest of the protocol: (§1)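 Rat cortical P2 membranes washed in 200 mM NaCl/50 mM Na-K phosphate pH 7.4. Incubated with 2 nM [35S]TBPS, 5 µM GABA and compound at nine concentrations from 1 nM to 10 µM final (DMSO 0.5% final), 90 min at room temperature. Nonspecific binding was defined with 2 µM unlabeled TBPS. Read-out was filtration and scintillation counting. IC50 and Imax came from partial or full inhibition fits chosen by F-test. Values are mean ± SEM of 3-9 experiments.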

In assay [2] the target is GABA-A receptor; alpha-1/beta-2/gamma-2 (Homo sapiens) (UniProt P14867+P47870+P18507). Description: Hill value, slope calculated from GABA-current potentiation in Xenopus oocytes. Format: functional, cell-based. The settings on record: Oocyte. Summed up:
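Xenopus oocytes injected 1:1:1 with human α1, β2, γ2L cRNAs (~1 ng each per cell); two-electrode voltage clamp in frog Ringer (NaCl 115, KCl 2, CaCl2 1.8, HEPES 5 mM, pH 7.4). Steroid DMSO stocks diluted […] (DMSO 0.3% final). Increasing steroid applied on a GABA response set to ~5% of the 3 mM GABA maximum. Data fit to a four-parameter logistic; mean ± SEM.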

The species entered for assay [3] is Rattus norvegicus. The assay is described as follows: Percent of maximal extent of inhibition was calculated by fitting [35S]TBPS inhibition data to a sigmoid function (rat brain cortical P2 membranes). Format: functional. Summed up:
as §1

Assay [4] is filed under the species Rattus norvegicus. Description: Percent of maximal extent of inhibition was calculated by fitting [35S]TBPS inhibition data to a sigmoid function (rat brain cortical P2 membranes) at 10 uM concentration. It counts as functional. Summed up: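 Rat cortical P2 membranes washed in 200 mM NaCl/50 mM Na-K phosphate, pH 7.4. Incubated 90 min at room temperature with 2 nM [35S]TBPS, 5 μM GABA and steroid in DMSO (0.5% final). Nonspecific binding defined with 2 μM unlabeled TBPS. Filtration, scintillation counting. Partial or full inhibition model chosen by F-test.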

The target in assay [5] is GABA-A receptor; anion channel. The assay is described as follows: Allosteric modulation of [35S]TBPS binding to Gamma-aminobutyric acid A receptor in rat brain cortical P2 membranes (inhibits binding with two components). It counts as cell membranes, Membrane. A digest of the protocol: as §1

For `CC(=O)[C@H]1CC[C@H]2[C@@H]3CC[C@H]4C[C@@](O)(CC#N)CC[C@]4(C)[C@H]3CC[C@]12C`, the IC50 in assay [1] came to 614 nM. For the same compound, the Hill coefficient in assay [2] was 1. For the same compound, the Imax in assay [3] was 38%.
`CSC[C@@]1(O)CC[C@@]2(C)[C@@H](CC[C@@H]3[C@@H]2CC[C@]2(C)[C@@H](C(C)=O)CC[C@@H]32)C1`: the Imax in assay [4] was 46%. The IC50 in assay [1] is more than 10000 nM.
`CC(=O)[C@H]1CC[C@H]2[C@@H]3CC[C@@H]4C[C@H](O)CC[C@]4(C)[C@H]3CC[C@]12C` [ELTANOLONE] showed an IC50 in assay [5] of 44 nM. The Imax in assay [3] is 65%.
In assay [1], `CC(=O)[C@H]1CC[C@H]2[C@@H]3CC[C@H]4C[C@@](O)(COCc5ccccc5)CC[C@]4(C)[C@H]3CC[C@]12C` displayed an IC50 of 376 nM. Further, the Hill coefficient in assay [2] was 1.6. In addition, the Imax in assay [3] is 57%.
For `CCCC(C)C1(CC)C(=O)NC(=O)NC1=O` (configuration not stated), in assay [2], the Hill coefficient was 1. Moreover, the Imax in assay [3] is 100%.
